# Screening data deposited in PubChem BioAssay by Johns Hopkins Ion Channel Center.
# Shown are actives, neighbours in structure and some others; about 3.7% of the full set was active somewhere.
# Kir21 block: Kir2.1 (mouse) channel inhibition | P35561 | HEK293-Kir2.1, FluxOR thallium flux fluorescence; active compounds read low | B-score at 10 µM | 310,000 compounds, 0.85% hits | AID 1672;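 active = fluorescence ratio B-score at or below minus 3 SD of library scores, with starting-brightness B-score within 2 SD, cut at about -4.2 in these data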;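 also: channel flux triggered by added potassium and thallium sulfate stimulus; B-score of peak minus minimum fluorescence over baseline after thallium stimulus; more negative B-score means stronger Kir2.1 block with less thallium influx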
# KCNQ1 pot: potentiators or activators of human KCNQ1 potassium channel | CHO-K1 KCNQ1, thallium flux FluxOR fluorescence; active compounds read high | AID 2648 | B-score at 10 µM | 310,000 compounds, 0.35% hits | P51787;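 active = fluorescence ratio B-score, a plate-corrected score, at least three library SD, with initial intensity B-score within 5 SD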
# Target sequence (P51787 whole entry, looked up): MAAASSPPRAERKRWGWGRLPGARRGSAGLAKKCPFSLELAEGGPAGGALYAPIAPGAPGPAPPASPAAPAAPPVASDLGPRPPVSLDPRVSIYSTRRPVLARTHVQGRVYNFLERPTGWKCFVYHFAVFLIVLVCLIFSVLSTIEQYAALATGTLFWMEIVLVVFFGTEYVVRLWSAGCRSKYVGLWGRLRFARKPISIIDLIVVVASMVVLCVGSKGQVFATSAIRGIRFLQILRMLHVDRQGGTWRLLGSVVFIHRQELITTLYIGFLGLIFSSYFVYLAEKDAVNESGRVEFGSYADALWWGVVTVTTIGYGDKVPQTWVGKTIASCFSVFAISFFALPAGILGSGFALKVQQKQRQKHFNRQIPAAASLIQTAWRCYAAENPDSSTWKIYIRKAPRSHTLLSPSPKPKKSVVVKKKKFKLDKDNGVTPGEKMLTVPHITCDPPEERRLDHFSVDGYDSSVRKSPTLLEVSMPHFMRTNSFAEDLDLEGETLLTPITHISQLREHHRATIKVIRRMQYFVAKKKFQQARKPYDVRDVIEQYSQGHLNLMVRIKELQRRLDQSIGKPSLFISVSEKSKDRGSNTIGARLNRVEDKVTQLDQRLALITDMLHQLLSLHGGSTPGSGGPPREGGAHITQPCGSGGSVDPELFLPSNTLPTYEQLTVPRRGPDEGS
#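 Test system: CHO-K1 cells stably expressing KCNQ1 / Medium: assay buffer / Also added: depolarizing K+/Tl+ stimulus, K2SO4 and Tl2SO4 each 12.5 mM in 5x stock / Incubation: 90 min dye loading and 20 min compound exposure, both at room temperature / Signal: thallium influx via FluxOR fluorescence, kinetic imaging / Evaluation: B score of baseline-normalized fluorescence ratio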
# KCNQ1 block: human KCNQ1 channel inhibition; P51787; CHO-K1 KCNQ1, FluxOR thallium flux fluorescence; active compounds read high; B-score at 10 µM; 310,000 compounds, 1.3% hits; AID 2642;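 active = compounds whose thallium flux B-score, printed positive for inhibition, exceeds three library SD while starting fluorescence stays within three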;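 also: channel opened by potassium depolarization with thallium stimulus after 20 min compound exposure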
# hERG rescue: hERG (human) protection from proarrhythmic block | activation (rescue from dofetilide block), less the hit threshold, % at 10 µM | 310,000 compounds, 0.51% hits | CHO-hERG, FluxOR thallium flux, dofetilide IC70 present;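 active = activation above the mean of controls blocked by dofetilide plus 5 SD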;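 also: thallium influx through hERG after potassium depolarization seen as dye fluorescence rise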
# KCNK9 block: inhibitors of human KCNK9 two-pore domain potassium channel | Q9NPC2 | B-score at 10 µM | HEK293 KCNK9, FluxOR thallium flux fluorescence; active compounds read low | AID 488922 | 310,000 compounds, 1.2% hits;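 active = ratio B-score over 3 SD below the library mean, with starting fluorescence within 5 SD of its mean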;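 also: negative B-score means less thallium flux so channel inhibition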
# KCNK3 inh: human KCNK3 channel inhibition, primary screen; CHO-KCNK3 thallium flux, FluxOR fluorescence; active compounds read low; O14649; 340,000 compounds, 0.84% hits; B-score at 10 µM;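 active = B-score under library mean minus 4 SD, starting fluorescence ratio at most library mean plus 5 SD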;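 also: more negative B-score means stronger inhibition of thallium flux through KCNK3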
# KCNK3 confirm: confirmation of human KCNK3 two-pore domain potassium channel inhibitors; shares compounds with KCNK3 inh; CHO-KCNK3 thallium flux, FluxOR fluorescence; 0% buffer, 100% carvedilol maximal block; ratio percent of control, % at 10 µM; 2,400 compounds, 99% hits; AID 651638;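 active = ratio percent of control, averaged over triplicates, above buffer control mean plus 5 SD, cut at about 64% in these data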;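 also: ratio is the fluorescence rise from min to max over baseline after thallium stimulus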
# KCNK3 noninduced: KCNK3 inhibitor counter-screen hit in non-induced cells; 2,400 compounds, 40% hits; non-induced KCNK3 parental cells, FluxOR thallium flux; active compounds read low; thallium flux ratio (lower = more inhibition) at 10 µM; AID 651747; shares compounds with KCNK3 inh;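 active = thallium flux ratio, averaged over three wells, more than 5 SD below the buffer control mean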;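 also: host cells are CHO cells without KCNK3 induction; ratio is peak minus trough fluorescence over baseline then normalized to buffer controls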
# * = called active by the depositor; i = inactive; . = no result shown.
SMILES,Kir21 block,KCNQ1 pot,KCNQ1 block,hERG rescue,KCNK9 block,KCNK3 inh,KCNK3 confirm,KCNK3 noninduced
COc1ccc(Sc2ccc(NC(=O)c3ccccc3Cl)cc2C#N)cc1,0.41,i,i,-7,i,-12*,106*,0.15*
O=C(c1cccc2ccccc12)C1CCCN(C(=O)c2ccc(N3CCOCC3)cc2)C1 (stereo unspecified),-0.89,i,i,-14,i,-9.3*,99*,i
CC1CCN(c2ccccc2NC(=O)c2cc3ccccc3o2)CC1,-1.2,i,i,-12,i,-9.7*,106*,i
Cc1c(C=O)c2ccccc2n1CC(=O)NC(C)c1ccccc1 (stereo unspecified),0.55,i,i,-13,i,i,.,.
CCCOP(=O)(OCCC)C(Nc1ccc(C(C)C)cc1)c1ccc([N+](=O)[O-])cc1 (stereo unspecified),1.2,i,i,-16,i,-8.8*,118*,0.16*
COc1ccccc1NC(=O)C(C)NC(c1ccccc1)c1ccccc1 (stereo unspecified),-0.06,i,i,-7,i,i,.,.
Cc1ccc(C(C)NC(=O)c2cc3ccccc3oc2=O)cc1C (stereo unspecified),0.62,i,i,-11,i,i,.,.
COc1ccc(COCCN2CCN(S(=O)(=O)c3ccc(C)cc3)CCC2=O)cc1,-0.74,i,i,-6,i,.,.,.
COc1cc(NC(=S)N2CCN(C)CC2)cc(OC)c1,-2.6,i,i,-6,i,i,.,.
O=C(N/N=C/C1C(c2ccccc2)C1(Cl)Cl)c1cccc(Br)c1 (stereo unspecified),1.6,i,10*,-11,-7.4*,-13*,115*,i
CC(Nc1nc(-c2cccnc2)nc2ccccc12)c1ccc(F)cc1 (stereo unspecified),-2.6,i,8*,-17,-7.9*,-17*,125*,i
O=C(CSc1nc(Nc2ccccc2)nc(N2CCOCC2)n1)Nc1cccc([N+](=O)[O-])c1,1.1,i,i,-10,i,-11*,110*,0.15*
Cc1ccc(C)c(N2CCN(C(c3ccc(N(C)C)cc3)c3nnnn3C(C)(C)C)CC2)c1 (stereo unspecified),-0.78,i,i,-11,-8.1*,i,122*,0.15*
CCN(CC)CC(=O)Nc1ccccc1SCC(=O)Nc1ccsc1C(=O)OC,-3.1,i,i,-11,i,-9.9*,98*,i
CCOc1cc(/C=C2\SC(=Nc3ccccc3)N(c3ccccc3)C2=O)ccc1OCC(=O)O,1.9,i,i,-17,i,i,.,.
CC(C)c1ccc(C2c3[nH]c4ccccc4c3C[C@H]3C(=O)N(c4ccccc4C(=O)N4CCC[C@@H]4C(=O)O)C(=O)N23)cc1 (stereo partly specified),2.1,i,i,-9,i,i,.,.
O=C(CO/N=C/c1cccc([N+](=O)[O-])c1)Nc1ccc2ccccc2c1,-0.8,i,i,3,i,-9.2*,98*,i
CCOC(=O)c1cnc2ccc(OCC)cc2c1NCc1ccccc1OC,0.95,i,i,-5,i,i,.,.
CCOC(=O)C1CCCN(C(=O)c2ccc(Cl)c(S(=O)(=O)N3CCc4ccccc43)c2)C1 (stereo unspecified),.,.,.,.,.,i,.,.
COC(=O)c1[nH]c(C)c(/C(O)=C2\C(=O)C(=O)N(CCN3CCOCC3)C2c2ccco2)c1C (stereo unspecified),-0.53,i,i,-12,i,i,.,.
COc1ccc(O)c(C(=O)c2cnn(-c3ccc(Cl)cc3)c2)c1,0.34,i,i,-4,i,-12*,92*,i
O=C(/C=C/c1ccc(O)c(O)c1)OCCc1ccccc1,-0.94,i,i,-13,i,-12*,84*,0.14*
OCc1c(OCc2cccc(F)c2)ccc2ccccc12,1.1,i,i,-7,i,-9.5*,97*,i
CCC(C)c1ccccc1NC(=O)c1cc(C)no1 (stereo unspecified),-1.2,i,i,-8,i,i,.,.
COc1ccc(-c2cc(C(=O)OCC(=O)c3ccc(C)c([N+](=O)[O-])c3)c3ccccc3n2)cc1,0.49,i,i,-1,i,i,.,.
SMILES,Kir21 block,KCNQ1 pot,KCNQ1 block,hERG rescue,KCNK9 block,KCNK3 inh,KCNK3 confirm,KCNK3 noninduced
OC(CNC1CCCC1)COc1ccccc1Br (stereo unspecified),-0.01,i,i,-3,i,i,.,.
CC1CC(C)(C)N(C(=O)CSc2ccc(-c3ccc(F)cc3)nn2)c2ccccc21 (stereo unspecified),-0.7,i,7*,-10,i,-12*,112*,0.15*
CCOc1cccc(C(=O)Nc2cccc(NC(=O)c3ccco3)c2)c1,2.1,i,i,-23,-6.8*,-12*,76*,i
CCOc1ccc(C2C([N+](=O)[O-])=C(C)N(C)C(=O)N2C)cc1OC (stereo unspecified),-2.7,i,i,-1,i,i,.,.
O=C1OC(Sc2ccccc2)(c2ccccc2)c2ccccc21 (stereo unspecified),.,.,.,.,.,i,.,.
C=CCOC(=O)/C(=C\c1cccc2ccccc12)NC(=O)c1ccccc1,1.1,i,i,-6,i,i,.,.
Cc1nc(N2CCN(C(=O)c3ccco3)CC2)c2c3c(sc2n1)CCCC3,-1.4,i,i,-15,i,i,.,.
Cc1oc(-c2ccccc2)cc1C(=O)Nc1cccc2ccccc12,0.36,i,i,-9,i,-11*,119*,0.16*
O=C(Nc1cccc(C(=O)N2CCCC2)c1)C1CCCCC1,.,.,.,.,.,i,.,.
CCN(c1ccc(OC)cc1)S(=O)(=O)c1ccc(-c2cc(C)no2)s1,-0.86,i,i,0,i,-12*,119*,i
O=C(NCc1ccco1)c1ccc(N2CCCCC2)c([N+](=O)[O-])c1,0.01,i,i,-7,i,i,.,.
C/C(=N\Nc1cccc2cccnc12)c1ccccc1O,0.52,i,i,-7,i,-10*,108*,i
O=C(NCc1ccc(F)cc1)c1cnn2ccccc12,-1.4,i,i,-10,i,i,.,.
CN(C)c1ccc(/C=C/C(=O)c2cc(Cl)ccc2O)cc1,0.21,i,i,-8,i,-13*,106*,i
CC1C/C(=N/Nc2nc3ccccc3[nH]2)CC(C)(C)C1 (stereo unspecified),1.1,i,i,-7,i,i,.,.
O=CNCCCc1nc2ccccc2n1CCc1ccccc1,-0.71,i,i,-8,i,i,.,.
Cc1cccc(NS(=O)(=O)c2cc(C(=O)NCCC3=CCCCC3)ccc2Cl)c1,0.04,i,i,-6,i,-12*,118*,0.15*
